As a reminder, the inhibition is the relative decrease from the control value, in per cent.

Results on 19 compounds are retold here after ChEMBL document CHEMBL1649409, “One-pot microwave assisted synthesis under green chemistry conditions, antioxidant screening, and cytotoxicity assessments of benzimidazole Schiff bases and pyrimido[1,2-a]benzimidazol-3(4H)-ones” (Eur J Med Chem, 2011).

Data set [1] deals with Radical scavenging activity. Briefly: Antioxidant activity assessed as DPPH radical scavenging activity at 0.05 mM after 20 mins. Format: functional. A digest of the protocol: (§1)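 DPPH (0.05 mM in absolute ethanol) mixed with an equal volume of compound in DMSO (final 0.05 mM). Shaken vigorously, left 20 or 60 min, absorbance read at 517 nm. Percent activity calculated; three replicates averaged.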
(In general: DPPH is a stable violet radical that fades when it is reduced.)

Data set [2] concerns Radical scavenging activity. As to the kind of experiment: Antioxidant activity assessed as DPPH radical scavenging activity at 0.05 mM after 60 mins. Format: functional. A digest of the protocol: as §1
In data set [3] the test system is Glycine max. As to the kind of experiment: Inhibition of soybean LOX at 0.1 mM. In a few lines: (§2)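 Soybean lipoxygenase solution (1/9×10^-4 w/v in saline) incubated at RT with sodium linoleate and compound in DMSO. Conversion to 13-hydroperoxylinoleic acid recorded at 234 nm against a standard inhibitor. At least triplicate, averaged.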
In data set [4] the test system is Glycine max. As to the kind of experiment: Inhibition of soybean LOX at 0.01 mM. A digest of the protocol: as §2
A short description of data set [5]: Antioxidant activity assessed as protection against […]-induced linoleic acid lipid peroxidation 0.1 mM. Format: functional. In a few lines: (§3)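 Linoleic acid sodium salt (16 mM solution) in 0.05 M phosphate buffer, pH 7.4, prethermostated at 37 °C. Oxidation started at 37 °C under air with 40 mM AAPH solution, with compound aliquots in DMSO present. Blanks carry the same DMSO level. Conjugated diene hydroperoxide formation followed by absorbance increase at 234 nm. At least triplicate, averaged.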

Data set [6] in a line: Cytotoxicity against human lung fibroblast assessed as cell viability at 0.17 mM after 24 hrs by MTT assay. Format: cell-based. The conditions noted are these: human lung fibroblasts, read-out: Activity. In a few lines:
(§4)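 Human lung fibroblasts, passage 19, grown in DMEM with 10% FBS, penicillin and streptomycin at 37 °C, 5% CO2. Seeded at 3×10^4 cells/mL and allowed to adhere 24 h. Exposed 24 h to compounds in DMSO (≤1% final), 1–50 µg/mL. After washing, MTT (5 mg/mL in PBS) added for 4–6 h at 37 °C. Formazan dissolved in isopropanol, read at 570 nm. At least three measurements.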

A short description of data set [7]: Antioxidant activity assessed as protection against […]-induced linoleic acid lipid peroxidation 0.01 mM. Format: functional. In a few lines:
as §3

A short description of data set [8]: Cytotoxicity against human lung fibroblast assessed as cell viability at 0.16 mM after 24 hrs by MTT assay. Format: cell-based. The conditions noted are these: human lung fibroblasts, read-out: Activity. In a few lines:
as §4
A general note: Tetrazolium dyes change colour on reduction, which living cells bring about.

Data set [9] is described as follows: Cytotoxicity against human lung fibroblast assessed as cell viability at 50 ug/ml after 24 hrs by MTT assay. The data set is classed as cell-based. The conditions noted are these: human lung fibroblasts, read-out: Activity. In a few lines: as §4
Data set [10] can be described thus: Cytotoxicity against human lung fibroblast assessed as cell viability at 0.04 mM after 24 hrs by MTT assay. The data set is classed as cell-based. The conditions noted are these: 40 µM. A digest of the protocol:
as §4

Data set [11] in a line: Cytotoxicity against human lung fibroblast assessed as cell viability at 0.02 mM after 24 hrs by MTT assay. Format: cell-based. The conditions noted are these: 20 µM. A digest of the protocol: as §4
Data set [12] can be described thus: Cytotoxicity against human lung fibroblast assessed as cell viability at 0.03 to 0.037 mM after 24 hrs by MTT assay. Format: cell-based. The conditions noted are these: human lung fibroblasts, in the assay text read “0.003 to 0.037 mM” for “0.03 to 0.037 mM”, read-out: Activity. In a few lines:
as §4

Molecules are shown by their SMILES. Calls of active or inactive are those of the source. The rule behind the calls is not given here.

Turning to `CC(Cc1ccc(O)c(O)c1)C(C)Cc1ccc(O)c(O)c1` (stereo not drawn), the inhibition was 81% in data set [1], 83% in [2], 84% in the data set with Glycine max [3] and 40% with Glycine max [4].

As to `C/C(=N\c1nc2ccccc2[nH]1)c1ccc2ccccc2c1`, the inhibition turned out to be 5% in data set [1]; 7% in data set [2]; 97% in data set [5]; 98% in the data set on Glycine max [3]; 18% in the data set with Glycine max [4]; 26% in data set [7]. Also, the viability at 24 h, 170 µM in data set [6] stood at 62.5%.

In the case of `C/C(=N\c1nc2ccccc2[nH]1)c1ccc(Br)cc1`, the viability at 24 h, 160 µM in [8] was 73.6%. Besides, the inhibition result (in data set [1]; in the data set on Glycine max [4]) was “inactive” each time. Moreover, the inhibition in data set [2] turned out to be 4%; in [5], 50%; in the data set on Glycine max [3], 18%; in data set [7], 22%.

For `CC1(c2cccc(Br)c2)C(=O)C(c2cccc(Br)c2)=Nc2nc3ccccc3n21` (stereo not drawn), the inhibition result (in data set [1]; in the data set on Glycine max [4]) was “inactive” throughout. Also, the inhibition in data set [2] stood at 3%; in the data set on Glycine max [3] it was 12%; in [7], 51%.

Consider `Cc1cccc(C2=Nc3nc4ccccc4n3C(C)(c3cccc(C)c3)C2=O)c1` (stereo not drawn), for which the inhibition in data set [1] worked out at 4%; in data set [2], 5%; in [5], 84%; with Glycine max [3], 19%; in [7] it was 35%. Besides, the inhibition entry with Glycine max [4] was “inactive”.

As for `C/C(=N\c1nc2ccccc2[nH]1)c1ccccc1`, the inhibition in [1] was 0.3%; in data set [2], 5%; in data set [5], 67%; in data set [7], 18%. Moreover, the inhibition entry in the data set with Glycine max [3] and in the data set with Glycine max [4] was “inactive” throughout.

In the case of `C/C(=N\c1nc2ccccc2[nH]1)c1ccc(C)cc1`, the inhibition entry (in [1]; with Glycine max [3]; in the data set on Glycine max [4]) was “inactive” in each case. For the same compound, the inhibition in data set [2] was determined as 8%; in data set [5], 84%; in [7] it was 47%.

With `COc1cccc(C2=Nc3nc4ccccc4n3C(C)(c3cccc(OC)c3)C2=O)c1` (stereo not drawn), the inhibition is 3% in data set [1], 2% in [2], 100% in data set [5] and 3% in data set [7]. The inhibition entry in the data set on Glycine max [3] and in the data set on Glycine max [4] was “inactive” each time. In [9], the viability at 24 h, 50 ug/ml amounted to 63%. Moreover, in data set [10], the Activity result is “Non-toxic”.

For the compound `C/C(=N\c1nc2ccccc2[nH]1)c1ccc(Cl)cc1`, the inhibition was 3% in data set [1]; 4% in data set [2]; 26% in [5]; 85% in the data set with Glycine max [3]; 62% in the data set on Glycine max [4].

Consider `C/C(=N\c1nc2ccccc2[nH]1)c1cccc(C)c1`, for which the inhibition entry (in [1]; in data set [2]; in the data set with Glycine max [4]) was “inactive” each time. The inhibition stood at 77% in [5], 8% in the data set on Glycine max [3] and 63% in [7].

For `COc1cccc(/C(C)=N/c2nc3ccccc3[nH]2)c1`, the inhibition result (in data set [1]; in [2]; in the data set with Glycine max [4]) was “inactive” throughout. Further, the results for the inhibition (in [5]; with Glycine max [3]; in data set [7]) were 100%, 42% and 69%, respectively.

In the case of `CC1(c2ccccc2)C(=O)C(c2ccccc2)=Nc2nc3ccccc3n21` (stereo not drawn), the inhibition was 2% in [1]; 1% in [2]; 100% in [5]; 100% in the data set with Glycine max [3]; 49% in the data set with Glycine max [4]; 11% in data set [7].

As to `C/C(=N\c1nc2ccccc2[nH]1)c1cccc(Br)c1`, the inhibition result (in data set [1]; in the data set with Glycine max [3]; in the data set with Glycine max [4]) was “inactive” each time. For the same compound, the inhibition in [2] is 6%; in [5] it was 97%; in data set [7], 65%.

For `Cc1cc(C(C)(C)C)c(O)c(C(C)(C)C)c1`, the inhibition in data set [1] stood at 31%; in [2], 60%.

`Cc1c(C)c2c(c(C)c1O)CCC(C)(C(=O)O)O2` (stereo not drawn): the inhibition in data set [5] came to 63%.

As to `CC1(c2ccc(Cl)cc2)C(=O)C(c2ccc(Cl)cc2)=Nc2nc3ccccc3n21` (stereo not drawn), the inhibition in data set [1] was 2%; in [2], 2%; in [5], 97%; in data set [7], 33%. In addition, the inhibition result with Glycine max [3] and with Glycine max [4] was “inactive” in each case. In addition, in data set [9], the viability at 24 h, 50 ug/ml was found to be 37%. The Activity result in data set [11] is recorded as “Non-toxic”.

Turning to `CC1(c2ccc(Br)cc2)C(=O)C(c2ccc(Br)cc2)=Nc2nc3ccccc3n21` (stereo not drawn), the inhibition in data set [1] worked out at 3%; in data set [2] it was 2%; in data set [5], 78%; with Glycine max [3] it was 61%; in the data set with Glycine max [4], 51%; in [7] it was 9%.

For `COc1ccc(/C(C)=N/c2nc3ccccc3[nH]2)cc1`, the viability at 24 h, up to 37 µM in [12] came out at 56%. The inhibition is 4% in [1]; 3% in [2]; 68% in data set [5]; 65% in the data set on Glycine max [3]; 22% in the data set with Glycine max [4]; 12% in data set [7].

On to `Cc1ccc(C2=Nc3nc4ccccc4n3C(C)(c3ccc(C)cc3)C2=O)cc1` (stereo not drawn), for which the inhibition result (in data set [1]; in [2]; with Glycine max [4]) was “inactive” each time. The inhibition was determined as 80% in data set [5], 40% in the data set on Glycine max [3] and 8% in data set [7].
